According to ChEMBL document CHEMBL1138007, “Examining the correlations between GSK-3 inhibitory properties and anti-convulsant efficacy of valproate and valproate-related compounds” (Bioorg Med Chem Lett, 2004):
Active and inactive are the calls of the source. The rule behind the calls is not given here.

Experiments:
[1] = Inhibitory activity (20 mM) against Glycogen synthase kinase-3 beta, expressed as percent control; set-up: scale not given: the % may be the effect or the level left
[2] = Inhibitory activity against Glycogen synthase kinase-3 beta, expressed as percent control; set-up: concentration or dose not given beside the values
Method in brief: (§1)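 Recombinant GSK-3α or β, preincubated with compound (0-4 mM), then given phospho-glycogen synthase peptide-2 substrate and [γ-³²P]-ATP plus unlabelled ATP. Buffer: 20 mM MOPS, 0.25 mM Mg acetate, 5 mM MgCl₂, 5 mM β-glycerophosphate, 1 mM EGTA, 0.25 mM Na₃VO₄, 0.25 mM DTT. Reaction ran 30 min at 30 °C, then was spotted on phosphocellulose, acid-washed and scintillation-counted. Background-subtracted counts were normalized to uninhibited activity.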

[3] = molecular target: Glycogen synthase kinase-3 alpha (Homo sapiens) (UniProt P49840); experiment: Inhibitory activity against Glycogen synthase kinase-3 alpha, expressed as percent control; set-up: concentration or dose not given beside the values; method in brief: as §1
[4] = Anti-convulsant activity in experimental animal model; +++ = more effective; type: functional
[5] = Anti-convulsant activity in experimental animal model; ++ = relative to valproate; type: functional
[6] = Anti-convulsant activity in experimental animal model; + = less effective; type: functional
[7] = molecular target: Glycogen synthase kinase-3 alpha (Homo sapiens) (UniProt P49840); experiment: Inhibitory activity (0.5 mM) against Glycogen synthase kinase-3 alpha, expressed as percent control; set-up: scale not given: the % may be the effect or the level left; method in brief: as §1
[8] = Inhibitory activity (0.5 mM) against Glycogen synthase kinase-3 beta, expressed as percent control; set-up: scale not given: the % may be the effect or the level left; method in brief: as §1
[9] = Inhibitory activity (4 mM) against Glycogen synthase kinase-3 beta, expressed as percent control; set-up: scale not given: the % may be the effect or the level left; settings: in the assay text read “(0.5 mM)” for “(4 mM)”; method in brief: as §1
[10] = molecular target: Glycogen synthase kinase-3 alpha (Homo sapiens) (UniProt P49840); experiment: Inhibitory activity (4 mM) against Glycogen synthase kinase-3 alpha, expressed as percent control; set-up: scale not given: the % may be the effect or the level left; method in brief: as §1

Chain of Glycogen synthase kinase-3 alpha (Homo sapiens) (P49840 2-483 limits assumed): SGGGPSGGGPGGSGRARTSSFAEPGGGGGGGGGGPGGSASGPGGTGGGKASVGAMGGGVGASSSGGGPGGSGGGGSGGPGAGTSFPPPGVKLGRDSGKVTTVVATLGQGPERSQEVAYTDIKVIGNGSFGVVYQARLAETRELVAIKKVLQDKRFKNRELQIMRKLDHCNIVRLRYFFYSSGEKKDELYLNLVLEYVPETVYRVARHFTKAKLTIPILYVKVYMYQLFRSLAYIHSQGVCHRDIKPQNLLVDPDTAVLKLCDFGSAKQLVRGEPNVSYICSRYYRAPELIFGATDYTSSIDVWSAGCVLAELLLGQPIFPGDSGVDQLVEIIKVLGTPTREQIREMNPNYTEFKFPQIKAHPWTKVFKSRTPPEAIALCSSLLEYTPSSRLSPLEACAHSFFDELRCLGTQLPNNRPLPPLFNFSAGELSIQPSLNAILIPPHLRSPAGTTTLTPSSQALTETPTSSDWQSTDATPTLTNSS

SMILES | Control [2] [%] | Control [3] [%] | further results
[Cl-].[Li+] |  |  | Control [1]: 19.5%
CCCC(C)(CCC)C(=O)O | 24.8 | 67.4 | Activity [4]: Active
CC/C=C(\CCC)C(=O)O | 91.3 | 100 | Activity [5]: Active
C=CCC(CCC)C(=O)OC(C)C (stereo not given) | 110 | 87.9 | 
O=C1NC(=O)C(c2ccccc2[N+](=O)[O-])=C1Nc1ccc(O)c(Cl)c1 |  |  | Control [1]: 4.6%
C=CCC(CCC)C(=O)O (stereo not given) | 57.7 | 99.2 | Activity [4]: Active
CCCC(CCC)C(N)=O | 83.9 | 96.6 | Activity [4]: Active
CCC(CC)C(=O)O |  |  | Activity [6]: Weak activity; Control [7]: 88.3%; Control [8]: 56.1%; Control [9]: 56.1%; Control [10]: 0.5%

More lines, main results first:

Control [2] [%] | Control [3] [%] | SMILES | further results
49.1 | 54.2 | CCCC(CCC)C(=O)NO | Activity [4]: Active
33.3 | 61.3 | CC/C=C(\CCC)C(=O)OC | 
81.8 | 104 | CCCC(CCC)C(=O)OC | 
123 | 99.9 | C=CCC(CCC)C(=O)OC (stereo not given) | 
35.5 | 80.4 | CCCC(CCC)C(=O)O | Activity [5]: Active
122 | 99.7 | CCCC(C)(CCC)C(=O)OC | 
